From ChEMBL document CHEMBL4354849, “[1,2,5]Oxadiazolo[3,4-b]pyrazine-5,6-diamine Derivatives as Mitochondrial Uncouplers for the Potential Treatment of Nonalcoholic Steatohepatitis” (J Med Chem, 2020)

What was measured:
[1] = Induction of mitochondrial uncoupling in rat L6 cells assessed as oxygen consumption rate measured over 90 mins by oxygen consumption rate by seahorse assay; format: mitochondria, Mitochondria
L6 = assay: Induction of mitochondrial uncoupling in rat L6 cells assessed as oxygen consumption rate up to 50 uM measured over 90 mins by oxygen consumption rate by seahorse assay relative to <= 50 uM BAM15; settings: Mitochondria
Method in brief: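 L6 rat myoblasts were seeded at 3.5 × 10⁴ cells/well and left to adhere overnight. Medium was switched to unbuffered DMEM with pyruvate and glutamine, pH 7.4, and cells were equilibrated 1 h at 37°C without CO₂. One concentration per well, 2 wells per condition, OCR followed over 90 min. The first three post-injection readings were averaged to build the dose curve. AUC above baseline was expressed relative to BAM15 run on each plate; EC50 came from a Hill fit with the bottom fixed at 100% baseline.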

EC50 [1] [nM]	Activity (L6) [%]	SMILES
< 1000		Fc1cc(F)cc(Nc2nc3nonc3nc2Nc2cc(F)cc(F)c2)c1
< 370		Fc1ccccc1Nc1nc2nonc2nc1Nc1cc(C(F)(F)F)cc(C(F)(F)F)c1
2200	65	Fc1ccccc1Nc1nc2nonc2nc1Nc1ccccc1
13400		Fc1ccccc1Nc1nc2nonc2nc1NC1CCCCC1
< 1000		Fc1ccccc1Nc1nc2nonc2nc1Nc1cccc(C(F)(F)F)c1
< 1000		Fc1ccc(C(F)(F)F)cc1Nc1nc2nonc2nc1Nc1cc(C(F)(F)F)ccc1F
10100	45	CCOc1cccc(Nc2nc3nonc3nc2Nc2cccc(OCC)c2)c1
1400	57	Fc1ccccc1Nc1nc2nonc2nc1Nc1ccccc1C(F)(F)F
> 100000		Cc1ccc(Nc2nc3nonc3nc2Nc2ccc(C)c(C)c2)cc1C
1600	52	COc1ccc(Nc2nc3nonc3nc2Nc2ccccc2F)cc1
9000	20	Fc1ccccc1Nc1nc2nonc2nc1Nc1ccccn1
2100	22	Cc1cccc(Nc2nc3nonc3nc2Nc2cccc(C)c2)c1
5600	15	CCOc1ccccc1Nc1nc2nonc2nc1Nc1ccccc1F
2300		Cc1ccccc1Nc1nc2nonc2nc1Nc1ccccc1C
500	15	Fc1ccccc1Nc1nc2nonc2nc1Nc1cccc(F)c1F
< 370		Fc1ccccc1Nc1nc2nonc2nc1Nc1cccc(C(F)(F)F)c1F
2200		FC(F)(F)Oc1ccc(Nc2nc3nonc3nc2Nc2ccc(OC(F)(F)F)c(Br)c2)cc1Br

EC50 [1] [nM]	Activity (L6) [%]	SMILES
> 100000		Fc1ccccc1Nc1nc2nonc2nc1NCCC(F)(F)F
1300		Fc1ccccc1Nc1nc2nonc2nc1Nc1ccc(OC(F)(F)F)cc1
1100	58	Cc1ccccc1Nc1nc2nonc2nc1Nc1ccccc1F
300	22	Fc1ccc(Nc2nc3nonc3nc2Nc2ccccc2F)c(F)c1
830		COc1cccc(Nc2nc3nonc3nc2Nc2ccccc2F)c1
> 100000	43	COc1cccc(Nc2nc3nonc3nc2Nc2cccc(OC)c2)c1
2100		Cc1ccc(Nc2nc3nonc3nc2Nc2ccccc2F)cc1
45000	20	C1CCC(Nc2nc3nonc3nc2NC2CCCC2)C1
600	8	Fc1ccccc1Nc1nc2nonc2nc1Nc1cccc(OC(F)(F)F)c1
3900		CCc1ccc(Nc2nc3nonc3nc2Nc2ccc(CC)cc2)cc1
8800		Fc1cc(I)ccc1Nc1nc2nonc2nc1Nc1ccc(I)cc1F
1500		Cc1cccc(Nc2nc3nonc3nc2Nc2ccccc2F)c1
4100		O=C(Nc1ccc(Nc2nc3nonc3nc2Nc2ccccc2F)cc1)C(F)(F)F
3800		CCOc1ccc(Nc2nc3nonc3nc2Nc2ccccc2F)cc1
1100		Fc1cc(F)c(Nc2nc3nonc3nc2Nc2c(F)cc(F)cc2F)c(F)c1
< 3000		Fc1cc(Br)ccc1Nc1nc2nonc2nc1Nc1ccc(Br)cc1F

SMILES	EC50 [1] [nM]	Activity (L6) [%]
FC(F)(F)c1cccc(Nc2nc3nonc3nc2Nc2cccc(C(F)(F)F)c2)c1	700	28
Fc1cc(Nc2nc3nonc3nc2Nc2ccc(C(F)(F)F)c(F)c2)ccc1C(F)(F)F	1700	
Fc1ccc(Nc2nc3nonc3nc2Nc2ccccc2F)cc1	2300	65
Fc1ccccc1Nc1nc2nonc2nc1Nc1ccccc1OC(F)(F)F	1700	67
FC(F)(F)c1cc(Nc2nc3nonc3nc2Nc2cc(C(F)(F)F)cc(C(F)(F)F)c2)cc(C(F)(F)F)c1	6100	
FC(F)(F)Oc1ccc(Nc2nc3nonc3nc2Nc2ccc(OC(F)(F)F)cc2)cc1	< 5000	14
Fc1ccccc1Nc1nc2nonc2nc1Nc1ccc(C(F)(F)F)cc1	270	
Fc1cc(C(F)(F)F)ccc1Nc1nc2nonc2nc1Nc1ccc(C(F)(F)F)cc1F	< 1000	
